Broadly, the inhibition is the relative decrease from the control value, in per cent.

Records with an inconclusive call do not appear. Calls of active or inactive are those of the source.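 Rule for the calls: active = mean inhibition at 30 µM above 50% in every run; inconclusive = inhibition above 50% in some runs but not in others; inactive = inhibition at most 50% in every run.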

This note sets out measurements from PubChem BioAssay AID2522 (Broad Institute, 2010).

The test system of this experiment is human washed platelets, A23187-induced P-selectin, flow cytometry. The experiment in a line: calcium ionophore platelet activation inhibition – cell-based, fluorescence, flow cytometry, platelets, selectivity assay (AID 2522). The following applies: at 30 µM, stronger effect = higher value. The gist of the method: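 Material: platelets / Reagent: Ca2+ ionophore A23187 at 10 µM, 15 min stimulation / Doses: single compound dose of 30 µM / Timing: 20 min compound pre-incubation, 15 min A23187, 20 min staining / Measured by: flow cytometry with PE-labeled anti-P-selectin antibody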
(In general: Flow cytometry measures light scatter and fluorescence of single cells or particles in a stream.)

Consider `C/C(=N/NC(=O)C1CCCC1)c1ccc(NC(=O)C(F)(F)F)cc1`, for which the inhibition was 6% (inactive). Moreover, the inhibition (measured here: inhibition, second run) was 1%.
